UPR XBP1 act – adaptive UPR (XBP1) activation. activation, % at 20 µM. actives 0.33% (n = 330,000). AID 463104. CHO-XBP1 luciferase reporter, IRE1-XBP1 UPR activation, luminescence; percent of tunicamycin response, DMSO as zero;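 active = versus positive control, 20 µM dose yields 30% or more activation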;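 note: 100% = tunicamycin at 10 µg/mL and 0% = DMSO only wells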
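incubation = overnight seeding at 37 °C, 6 h compound treatment at 37 °C | assay system = CHO-XBP1 cells stably carrying IRE1-XBP1-driven luciferase reporter | input = 1000 cells per well | detection = luciferase luminescence | dosing = single point, 20 µM final compound, 1% DMSO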
CHOP inh – blocks CHOP induction under ER stress | actives 3.8% (n = 220,000) | inhibition, % at 10 µM | CHO-K1 CHOP-promoter luciferase, tunicamycin-induced, 15-18 h;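 active = compounds that reduced the stress-induced luciferase reporter signal by more than about 70% of percent inhibition, limit read from the data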;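 note: 0% = tunicamycin plus vehicle and 100% = wells without tunicamycin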
VLA-4 inh – inhibition in a human VLA-4 binding assay. inhibition, % (about 7 µM as worked out from the volumes in the protocol). actives 0.2% (n = 330,000). P13612. VLA-4 expressing cells, ligand binding flow cytometry; in the data active = inhibition above about 50%
Beta2AR agonist – activates human beta-2 adrenergic receptor causing internalization; P07550; Am2.2-beta2AR cells, FAP receptor internalization, flow cytometry; response, % (no concentration beside the values); actives 0.43% (n = 340,000); AID 504454;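 active = response above a set limit, near 3 SD of response in nonfluorescent compounds, cut at about 42% in these data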
CHOP UPR activ – activators of apoptotic arm of unfolded protein response (CHOP); AID 449763; CHO-CHOP luciferase reporter, UPR activation, luminescence; percent of tunicamycin response over DMSO baseline; activation, % at 10 µM; actives 0.34% (n = 330,000);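 active = at 10 µM dose, activation of 40% or more, normalized to positive control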;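 note: 100% = tunicamycin at 10 µg/mL and 0% = DMSO alone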
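System: CHO-CHOP luciferase reporter cell line; amount: 500 cells/well; buffer or medium: F12 medium containing 10% fetal bovine serum; incubation: 6 h compound exposure at 37 °C after overnight seeding; measured by: luciferase luminescence after 10 min with Steady-Glo reagent; evaluation: % reporter activation, DMSO baseline versus tunicamycin full activation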
* = called active by the depositor; / = no result given. The entries come from a sample that favours hits as a whole.

SMILES | UPR XBP1 act | CHOP inh | VLA-4 inh | Beta2AR agonist | CHOP UPR activ
O=C(Nc1ccc(OCC(F)(F)C(F)F)c(C(F)(F)F)c1)c1ccccc1O | 5.5 | 108.5* | 15.7 | 21.0 | 15.9
S=C(Nc1ccc(Oc2ccccc2)cc1)Nc1cccnc1 | 2.4 | / | 13.4 | -22.1 | 0.9
CCOC(=O)c1sc2nccc(N(C)C)c2c1N=CNOCc1ccccc1 | 2.8 | 75.1* | 1.5 | 1.2 | -0.2
NCc1ccccc1 | -7.7 | / | 36.4 | -7.1 | -0.3
CCOC(=O)n1c(=O)n(Cc2c(Cl)cccc2Cl)c2ccccc21 | -3.1 | 72.7* | -2.3 | 3.0 | -1.4
COc1cc(CNC2CCCC2)cc(Cl)c1OCc1ccccc1F | 1.6 | 78.7* | 16.9 | 3.6 | -0.8
Cc1nn(C)c(C)c1NC(=O)c1cc2nc(-c3ccco3)cc(C(F)(F)F)n2n1 | 3.0 | -3.8 | 4.8 | -10.6 | -0.9
FC(F)(F)c1ccccc1-n1ccnc1 | -2.5 | 5.3 | -6.4 | 0.9 | 0.1
COc1ccc2c(c1)CCc1c(C(=O)NCc3ccc(Cl)cc3)noc1-2 | 0.7 | -5.4 | 6.1 | -7.4 | 0.9
Cc1cc(C)cc(Oc2nc(C(F)(F)F)nc3ccccc23)c1 | -0.6 | 72.4* | -1.6 | -15.5 | 0.3
CCOc1ccccc1NC(=O)/C(C#N)=C/c1c(C)nn(-c2ccc(F)cc2)c1Cl | 3.4 | 50.4 | 14.0 | 3.5 | -0.9
Cc1ccc(NC(=O)Cn2c(=O)oc3cc(S(=O)(=O)N4CCC(C)CC4)ccc32)cc1C | -3.5 | 73.9* | 7.4 | -2.6 | 0.7
CC(CC(=O)N1CCN(S(=O)(=O)c2ccc([N+](=O)[O-])cc2)CC1)c1ccccc1 (centres undefined) | 0.0 | / | -3.7 | 0.7 | -1.1
O=C(CCN1CCN(Cc2ccccc2)CC1)Nc1ccc(OCc2ccccc2)cc1 | -3.4 | 70.3* | -50.7 | -4.2 | 3.0
O=C(CSc1cccc(C(F)(F)F)c1)N1CCN(S(=O)(=O)c2ccccc2)CC1 | -5.7 | 80.6* | -2.3 | -6.2 | 0.1
O=C(CS(=O)(=O)Nc1ccc(F)cc1Cl)Nc1ccc(F)cc1Cl | -5.0 | / | -7.4 | -0.9 | -0.6
CCOc1ccc2c(ccc(/C=C/c3cc(C)c4cccnc4c3O)[n+]2C)c1 | / | / | / | 105.7* | /
O=C(NC1CCCCC1)C(c1ccccc1F)N(Cc1ccco1)C(=O)Cn1nnc2ccccc21 (centres undefined) | -3.6 | 28.5 | 5.5 | 3.8 | 0.4
Cc1ccc(-n2cc(CNCCc3cscn3)c(-c3ccc(F)cc3)n2)cc1 | -0.3 | 84.9* | 14.2 | 0.1 | -0.1
CCC(C)(C)C1CCC2(CC1)NC(=O)N(CC(=O)NC(C)CCc1ccccc1)C2=O (centres undefined) | -1.7 | / | / | -2.4 | -0.5
Cc1cc(C)n(-c2ccc(C)c(Cl)c2)n1 | -1.3 | -1.2 | 26.8 | -1.4 | 2.9
COc1ccc(NC(=O)c2c(NC(=O)CNCc3ccco3)sc3c2CCC3)c(OC)c1 | -2.6 | 70.8* | 17.0 | -12.2 | 0.7
COc1cc(C2NCC(c3ccc(Cl)cc3Cl)c3c2[nH]c2ccccc32)cc(OC)c1OC (centres undefined) | -2.0 | 76.6* | -5.3 | 1.8 | 5.3
CC(C)c1ccc(S(=O)(=O)/N=C2/C=C(Sc3ncn[nH]3)C(=O)c3ccccc32)cc1 | / | 80.9* | -355.5 | 22.3 | /
O=C(c1cnn(-c2cccc(F)c2)c1)c1ccccc1O | 5.8 | / | 9.8 | -7.0 | 1.3
SMILES | UPR XBP1 act | CHOP inh | VLA-4 inh | Beta2AR agonist | CHOP UPR activ
CCc1ccc(S(=O)(=O)NCCc2csc(-c3ccccc3)n2)s1 | -4.1 | 0.6 | 2.4 | 8.6 | -1.2
O=C(Nc1ccc2nc(-c3cccs3)c(-c3cccs3)nc2c1)NC1CC1 | -2.4 | 91.7* | 2.0 | 26.4 | -0.2
CCOC(=O)Cc1csc(NC(=O)CSc2nnc(-c3ccc(C)cc3)o2)n1 | -1.8 | 77.5* | -4.9 | -5.2 | -3.4
COc1ccc(C(=O)OCc2cc3cccc(C)c3[nH]c2=O)cc1 | 1.8 | 80.6* | 5.2 | 3.9 | -2.4
Cc1cccc(CSCCNC(=O)COc2ccc(Cl)cc2)c1 | -4.0 | 87.2* | 8.8 | -0.3 | -2.0
CCOC(=O)c1ccc(NC(=O)CCC2COc3ccccc3O2)cc1 (centres undefined) | -2.8 | 34.0 | 0.6 | -10.1 | -2.2
CC(C)(C)c1ccc(S(=O)(=O)/N=C2\C=C(NS(=O)(=O)c3ccccc3)C(=O)c3ccccc32)cc1 | -0.5 | / | -10.7 | 1.8 | 0.7
COc1ccc(-n2sc3c(c2=S)-c2cc(OC)ccc2NC3(C)C)cc1 | 1.3 | 91.1* | 11.6 | 16.6 | -0.4

Assay outcomes deposited in PubChem by several laboratories.
